Bioassay records from PubChem.
The list is not random: actives were taken first. Their share in the collection is about 8.9%.
Dynein cargo inh: dynein cargo transport inhibition; 220,000 compounds, 0.47% hits; z-score, hits read low; 3617.4 mouse cells, GR-EGFP nuclear translocation imaging; test concentration mostly 20 µM; stimulated with dexamethasone, 1 µM; stronger effect = lower value;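 active = plate z-score of nuclear minus cytoplasmic receptor signal below a set negative limit, without overly bright fluorescence or cell loss, cut at about -3.5 in these data, passing the limit was not always enough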;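 also: z-score of nuclear minus cytoplasmic ring GR-EGFP intensity difference per well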
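medium = tetracycline-free induction medium containing charcoal-stripped FBS | also added = 1.0 µM final dexamethasone stimulus | schedule = 48 h induction, 1 h compound, 30 min dex at 37 °C | technique = fixed, Hoechst-stained cells imaged at 10x for EGFP | measure = GR-EGFP nuclear translocation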
HSV augment: increases HSV replication in cells. 220,000 compounds, 0.005% hits. AID 1956. maximum fold increase. HSV replication augmentation in cells, fold increase; in the data active = maximum fold increase above about 1.5; tested in PC3 cells
bCat nuc transl: modulators of beta-catenin nuclear translocation. HeLa beta-catenin nuclear translocation, immunofluorescence imaging. 190,000 compounds, 0.3% hits. AID 1665. nuclear translocation activity, % at 5 µM;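 active = nuclear translocation activity above 50% at 5 µM, with a well cell count of 50 or more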;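 also: per-cell ratio of nuclear to cytoplasmic median beta-catenin stain intensity; plate controls were DMSO negative control for no effect and GSK-3 inhibitor IX positive control for full effect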
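Assay system: human HeLa cells, native beta-catenin; doses: 5 µM primary, 0.02–20 µM confirmation; incubation: compound treatment 24 h, 37°C, 5% CO2; technique: fluorescence imaging of beta-catenin antibody stain plus DAPI; measure: % activation, nuclear-to-cytoplasmic median beta-catenin signal ratio per cell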
MT stabilizer: microtubule stabilizers in HeLa cells; % tubulin-high responders, % at 10 µM; HeLa tubulin immunostaining HCS, 24 h; share of cells brighter than vehicle mean+2SD; 200,000 compounds, 0.83% hits;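 active = plate Z-score above 3 for both tubulin-high and condensed-nucleus cell shares, with cell loss under 80%, at 10 µM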;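 also: anti alpha tubulin signal scored within the nucleus-defined area of each cell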
Lmaj promast: reduces viability of Leishmania major promastigotes. resazurin fluorescence viability. inhibition, % at 10 µM. 200,000 compounds, 9% hits. AID 1063; in the data active = inhibition above about 50%;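 also: promastigotes grown with compound for 44 hours at 28 °C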
Active calls of the source: *; i = inactive; ? = inconclusive; / = no result given.

SMILES	Dynein cargo inh	HSV augment	bCat nuc transl	MT stabilizer	Lmaj promast
COc1ccc(-n2c(Cc3cccn3C)nnc2SCC(=O)N2CCCC2)cc1	-1.6	i	-1	4	-11
CN(Cc1ccccc1)C1=CC(=[N+]2CCCC2)CC(C)(C)C1	0.62	i	1	/	/
CN(C)S(=O)(=O)c1ccc(NC(=S)NC(=O)c2cccs2)cc1	-0.19	i	0	2	4
O=C(c1ccccc1)c1nc2c(n1O)CCCCC2	-0.63	i	5	2	-7
O=C(Cn1cnc2sc(-c3ccccc3)cc2c1=O)NCc1ccco1	-1	i	7	27*	2
O=C(CC1C(=O)CCCC1=O)c1ccccc1	-1.2	i	-3	2	-4
Clc1ccc(CNC2CCCC2)cc1	0.053	i	-5	3	37
COc1ccc2cc(C3CC(c4ccco4)=NN3S(C)(=O)=O)c(Cl)nc2c1 (centres undefined)	-1.9	i	0	/	/
O=C(Oc1cccc2cccnc12)c1cccc(-n2cnnn2)c1	-0.39	i	1	3	-6
Cn1cccc1/C=N/NC(=O)c1cc(-c2cccs2)nc2ccccc12	-0.14	i	17	17*	56*
Cc1nn(CC(=O)Nc2ccc3c(c2)nc2n3CCN(C3CCCCC3)C2)c(=O)c2ccccc12	-0.84	i	1	4	72*
O=S(=O)(c1ccc(NC(=S)NN=C(Cc2ccccc2)Cc2ccccc2)cc1)N1CCOCC1	-0.89	i	2	2	92*
C[N+]1(CN2C(=O)C3C4C=CC(C4)C3C2=O)CCCCC1 (centres undefined)	-0.87	i	0	/	/
Cc1nn2c(N)csc2nc1=O	-0.88	i	-4	6	10
NC(=S)N/N=C/c1ccccc1OCCSc1ccc(Cl)cc1	0.25	i	2	3	100*
C=CCN(c1ccccc1OC)S(=O)(=O)c1ccc(Cl)c(C(=O)Nc2ccc(N3CCOCC3)cc2)c1	-0.39	i	3	4	19
Cc1noc(NS(=O)(=O)c2ccc(NC(=O)CSc3nc4c(cc3C#N)CCC4)cc2)c1C	1.8	i	-2	3	-10
COc1cccc(CC2(CO)CCN(Cc3ccc4cccc(F)c4n3)CC2)c1	-0.1	i	0	2	80*
COc1ccc(/C=N/NC(=O)c2ccc(COc3ccccc3Cl)o2)c(OC)c1C	-0.51	i	-4	2	56*
O=C(Cn1nc(Cc2cccnc2)c2ccccc2c1=O)N1CCN(c2ccccn2)CC1	-0.44	i	/	3	-4
CN1C2C=C3C(C#N)=C(N)C(C#N)(C#N)[C@H](c4c(F)cccc4F)[C@H]3C1CC2 (some centres undefined)	-1.3	i	1	4	19
COc1ccccc1N1CCN(C(=O)c2ccc(NS(=O)(=O)c3ccc(C)cc3)cc2)CC1	-0.74	i	-3	1	19
Cc1ccc(S(=O)(=O)N2CCN(S(=O)(=O)c3ccccc3)C2c2ccc(N(C)C)cc2)cc1 (centres undefined)	1.2	i	1	2	89*
CC(=O)n1nc(-c2ccc(C)cc2)nc1NCc1ccc(F)cc1	0.89	i	-2	3	3
O=C(Nc1cc(F)cc(F)c1)c1ccc(NCCCN2CCCCCC2)c([N+](=O)[O-])c1	2	i	0	5	91*
SMILES	Dynein cargo inh	HSV augment	bCat nuc transl	MT stabilizer	Lmaj promast
O=C(CN1CCN(S(=O)(=O)c2ccc(Br)cc2)CC1)N/N=C/c1ccc(Cl)c([N+](=O)[O-])c1	-1.2	/	0	13*	15
O=C(NC1(C(=O)NC2CCCCC2)CCCCC1)c1ccccn1	-1	i	-2	1	-3
CCOc1cc2c3c(c1)C1(C(=O)N3C(C)(C)CC2C)C(C#N)=C(N)N2C(=C1C#N)Nc1ccccc12 (centres undefined)	-0.11	i	5	2	66*
Clc1nc(Cl)nc(N(c2ccccc2)c2ccccc2)n1	-0.42	i	6	1	-7
CCn1c(-c2ccc(-c3ccccc3)cc2)c[nH]c1=S	-1	i	-3	2	16
CCN(c1ccccc1)S(=O)(=O)c1ccc(C(=O)NCC(c2cccs2)N(C)C)cc1 (centres undefined)	0.62	i	1	4	90*
C=CCNc1ncnc2c1[nH]c1ccc(Cl)cc12	-0.31	i	7	4	100*
CC(=C/C(=O)O)/C=C/c1ccc([N+](=O)[O-])cc1	0.3	i	1	3	4
c1ccc(Oc2cccc(OCCCCN3CCCC3)c2)cc1	0.92	i	0	4	99*
O=C(COc1ccc(Br)cc1Cl)NC(=O)Nc1ccc2c(c1)OCCO2	1.4	i	-3	10	-4
CCc1cc2c(cc3c(=O)n(CC(=O)NCCCN4CC(C)CC(C)C4)ncn32)s1 (centres undefined)	-0.6	i	1	7	84*
CCc1ccccc1NC(=S)NC1CC2CCCC(C1)N2Cc1cccs1 (centres undefined)	/	i	0	1	79*
Cc1cc(C)cc(NC(=O)CSc2ccc(-c3ccco3)nn2)c1	-0.36	i	-2	4	51*
COc1ccc(N2CC(C(=O)N/N=C/c3ccc(C)cc3)CC2=O)cc1 (centres undefined)	2	i	54*	21	0
CCC(CC)C(=O)Nc1cccc(C(=O)Nc2ccc(S(=O)(=O)Nc3ccc(C)cc3)cc2)c1	-0.17	i	0	7	67*
COC(=O)c1c(C)nc2ccccc2c1-c1ccccc1	-1.1	i	1	1	0
CN1CCN(c2nc(-c3ccccn3)nc3ccccc23)CC1	0.28	i	1	5	100*
COc1cc2c(C#N)c(N3CCN(C)CC3)nc(N)c2c(N)n1	0.87	i	-8	4	100*
O=C(C1=C(c2ccccc2)C(=O)c2ccccc2C1=O)c1ccccc1	-1.1	i	0	5	24
N#Cc1ccc(-c2ccc(OCC(=O)NCC(=O)Nc3ccc(F)c(F)c3F)cc2)cc1	-0.088	i	0	3	58*
Cc1cc(N)n2ncc(-c3ccc(Cl)cc3)c2n1	-0.42	i	4	3	55*
O=C(CSc1ccccc1)NCCCN1CCOCC1	-0.87	i	-3	5	77*
COc1ccc(N=c2cc(-c3ccc(O)cc3)oc3ccccc23)cc1	-0.22	i	2	3	81*
Cc1noc(C)c1C(=O)Nc1sc(C)c(C)c1C#N	-0.39	?	0	5	-1
COc1ccc(C2c3[nH]c4ccccc4c3CCN2CCCn2cccn2)c(C)c1C (centres undefined)	-0.84	i	0	3	11
CCOCCCNC(=O)/C(C#N)=C/c1ccc(-c2ccc(S(=O)(=O)N3CCOCC3)cc2)o1	0.79	i	2	11	18
COc1ccc(/C=N/n2c(SC)nnc(C(C)(C)C)c2=O)c(OC)c1	2	i	-2	4	-2
CC1CC(C)(C)NC(=S)N1CCCC(=O)N1CCN(c2ccc(F)cc2)CC1 (centres undefined)	2.5	i	0	3	82*
